# High-throughput results as filed in PubChem BioAssay.
# A selection: hits, their analogues and other compounds. The true share with any hit is near 2.2%.
# Exocytosis inh: blocks lytic granule exocytosis; inhibition, % at 10 µM; AID 651702; TALL-104 LAMP-1 surface exposure, flow cytometry; cells stimulated with thapsigargin and PMA; actives 0.66% (n = 360,000);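 active = inhibition above about 55%, limit read from the data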
# HKDC1 inhibitor: HKDC1 (human) hexokinase inhibition | recombinant HKDC1, G6PDH/diaphorase resazurin coupled fluorescence | inhibition, % at 20 µM | actives 0.16% (n = 340,000) | AID 493160;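 active = inhibition above about 35% when tested at 20 µM, limit read from the data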;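 also: plate controls were DMSO wells with enzyme for no effect and DMSO wells lacking enzyme for full effect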
#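 Test system: HK5 enzyme. Quantity: 5 µg/mL HK5 final. Reagent: glucose and ATP substrates. Schedule: 90 min reaction incubation at room temperature, dark. Technique: resazurin-to-resorufin fluorescence via G6PDH and diaphorase coupling, 525/613 nm. Control set: DMSO wells with and without enzyme mix.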
# PfG6PD inh: PfG6PD (Plasmodium falciparum) enzyme inhibition | PfGluPho enzyme, NADPH resazurin-diaphorase fluorescence | inhibition, % at 20 µM | actives 0.78% (n = 350,000) | AID 504690;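 active = inhibition reaching at least a set limit at 20 µM in the primary screen, cut at about 59% in these data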;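 also: 0% = DMSO wells with substrate and 100% = DMSO wells lacking glucose-6-phosphate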
# ABHD5 PLIN5 PPI: ABHD5-PLIN5 protein interaction inhibition | Split G. princeps luciferase complementation, luminescence, 4 h | inhibition, % at 4 µM | actives 0.78% (n = 360,000) | AID 602281;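 active = inhibition above the mean inhibition across every tested compound plus 3 SD, cut at about 22% in these data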;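 also: 0% = DMSO only wells and the 100% control is not disclosed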
# ABHD5-PLIN5 conf: ABHD5-PLIN5 interaction inhibition, confirmed; shares compounds with ABHD5 PLIN5 PPI; inhibition, % at 4 µM; actives 67% (n = 2,200); AID 651612; biochemical ABHD5-PLIN5 interaction, luminescence; in the data active = inhibition above about 23%;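 also: 0% = DMSO vehicle wells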
# HNF4 split-luc: HNF4 split-luciferase signal hit, counter-screen; AID 651674; shares compounds with ABHD5 PLIN5 PPI; HNF4 dimerization, luminescence, biochemical; inhibition, % at 4 µM; actives 77% (n = 2,200);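 active = mean inhibition across replicate wells exceeding the computed hit threshold, cut at about 13% in these data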;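 also: light from luciferase halves that rejoin when HNF4 fusion proteins dimerize; 0% = DMSO only wells and the 100% control is not given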
# An asterisk follows results filed as active; . = no result given.
SMILES,Exocytosis inh,HKDC1 inhibitor,PfG6PD inh,ABHD5 PLIN5 PPI,ABHD5-PLIN5 conf,HNF4 split-luc
C#CCOCCOCCOCCNc1nc(N2CCOCC2)nc(N2CCN(C(=O)CCCCCCCCCCNC(=O)[C@@H]([C@H](C)O)n3cc(C)nn3)CC2)n1,1,-4,-17,-5,.,.
CCOC(=O)C1=C(C)N=c2s/c(=C3\C(=O)Nc4ccccc43)c(=O)n2C1c1ccc2c(c1)OCO2 (stereo not given),-3,-4,6,27*,5,-14
CCOC(=O)C1=CC[C@@H](c2ccccc2)N(S(=O)(=O)c2ccc(C)cc2)[C@H]1c1ccc(C#N)cc1,-2,.,.,2,.,.
Cc1cc(C)c2cc(C#N)c(SCC(=O)NCc3ccco3)nc2c1,2,4,20,35*,66*,73*
CCCCn1c(N)c(N(CCOC)C(=O)COC(=O)c2ccccc2NCCO)c(=O)[nH]c1=O,-5,-6,6,-1,.,.
O=C(CCCSc1ccccc1)Nc1nc(-c2ccco2)c(-c2ccco2)s1,42,23,29,21,.,.
CCCOc1ccccc1-n1sc2c(c1=S)-c1cc(OC)cc3c1N(C(=O)C3=O)C2(C)C,-2,17,28,35*,78*,67*
Cc1ccc(-c2c[n+](CC(=O)Nc3nc(-c4ccc(F)cc4)cs3)c3n2CCC3)cc1,8,-5,5,25*,15,8
COc1cc(CNCCc2c[nH]c3ccccc23)ccc1OCc1ccc(F)cc1,35,-1,14,33*,14,-1
CN(C)c1ccc(/C=C/C(=O)c2cccnc2)cc1,11,3,-1,14,.,.
COCCN(CC(=O)NC1CCCCC1)C(=O)/C=C/C(=O)c1ccc(OC)cc1O,44,-4,7,62*,102*,106*
O=c1[nH]c(C2CCN(S(=O)(=O)c3ccc(S(=O)(=O)NC4CC4)cc3)CC2)nc2c1nnn2Cc1ccc(F)cc1,1,8,-15,28*,48*,3
O=C(COC(=O)c1cccc2c1C(=O)c1ccccc1C2=O)NC1CCCCC1,-2,11,-18,2,.,.
O=C(O)CCCC(=O)N1N=C(c2ccccc2)CC1c1ccc2c(c1)OCO2 (stereo not given),0,-3,-10,-4,.,.
CN(C)c1ccc(/C=C/c2ccc3ccccc3[n+]2C)cc1,6,-1,28,29*,23*,30*
COCCOC(=O)/C(=C\c1cc(C(C)(C)C)c(O)c(C(C)(C)C)c1)C(C)=O,24,3,12,44*,80*,72*
COC(=O)COc1c(/C=C\c2nc(O)c([N+](=O)[O-])c(=O)[nH]2)cccc1OC,-4,-3,8,18,.,.
COc1ccc(S(=O)(=O)n2nc(-n3c(C)ccc3C)c3c(F)cccc32)cc1OC,-4,4,12,6,.,.
CC(NC(=O)/C=C/c1ccco1)c1nc2ccccc2n1Cc1cccc(Cl)c1 (stereo not given),0,2,4,26*,37*,58*
O=C(/C(=C/c1ccc(Cl)cc1)c1nc2ccccc2[nH]1)c1ccccc1,54,2,-8,28*,100*,94*
O=C(O)c1ccc(N/N=C/C2=C(N3CCOCC3)C(=C\c3ccccc3)/CC2)cc1,3,0,7,25*,17,42*
O=S(=O)(/N=S1/CC=CCN1S(=O)(=O)c1ccccc1)c1ccccc1 (stereo not given),-3,6,57,71*,60*,101*
O=C(Nc1ccccn1)C(=O)Nc1ccccn1,-3,-5,0,-3,.,.
Cc1cc(C)nc(S/C=C/C(=O)c2ccccc2F)n1,62*,1,34,48*,96*,100*
C=CCOC(=O)/C=C/C(=O)NC(N)=O,-4,-3,-2,35*,57*,55*
OCCN(Cc1ccccc1)Cc1cccc(F)c1,-1,-9,6,5,.,.
CC(NC(=O)C(NS(=O)(=O)c1cccs1)C(C)C)c1ccc(S(N)(=O)=O)cc1 (stereo not given),4,-5,-12,0,.,.
O=C1C(=Cc2cccc(F)c2)Cc2ccccc21,-8,.,.,24*,28*,23*
CCCCC[C@@H]1C=C(C(=O)O)[C@H](c2cccc(C)c2)N1S(=O)(=O)c1ccc(C)cc1,0,4,-25,-6,.,.
